Screens as filed in PubChem BioAssay.
Most compounds without a hit are left out; they make up all but 3.1% or so of the library.
pPAFAH FP inh = inhibitors of human plasma PAF acetylhydrolase (pPAFAH); Q13093; recombinant pPAFAH, FP-rhodamine probe fluorescence polarization; inhibition, % at 3.39 µM; 1.5% of 330,000 active; AID 463082;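 active = inhibition above the mean inhibition across the screen plus 3 SD, cut at about 25% in these data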;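 also: inhibitors block binding of the rhodamine activity-based probe so polarization drops; 0% = enzyme with DMSO and 100% = wells lacking pPAFAH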
Target sequence (Q13093 whole entry, looked up): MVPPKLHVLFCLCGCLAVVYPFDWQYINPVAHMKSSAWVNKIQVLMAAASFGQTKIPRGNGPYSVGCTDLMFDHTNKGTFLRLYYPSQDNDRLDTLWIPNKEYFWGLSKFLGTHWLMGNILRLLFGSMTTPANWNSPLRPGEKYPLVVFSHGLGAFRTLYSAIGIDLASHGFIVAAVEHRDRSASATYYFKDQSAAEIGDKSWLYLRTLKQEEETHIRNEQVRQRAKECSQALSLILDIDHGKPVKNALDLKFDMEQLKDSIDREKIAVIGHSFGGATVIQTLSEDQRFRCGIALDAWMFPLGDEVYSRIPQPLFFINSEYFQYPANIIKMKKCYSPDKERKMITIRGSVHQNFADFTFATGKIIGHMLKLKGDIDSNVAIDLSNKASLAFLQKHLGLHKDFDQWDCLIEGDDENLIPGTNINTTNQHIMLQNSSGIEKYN
PAFAH1B2 FP inh = PAFAH1B2 (human) inhibition | 1.2% of 340,000 active | P68402 | inhibition, % at 3.39 µM | recombinant PAFAH1B2, FP-rhodamine activity probe, fluorescence polarization | AID 492953;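 active = inhibition above the mean of all tested compounds plus 3 SD, cut at about 24% in these data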;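 also: 0% = enzyme with DMSO and 100% = wells lacking PAFAH1B2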
Target sequence (P68402 whole entry, looked up): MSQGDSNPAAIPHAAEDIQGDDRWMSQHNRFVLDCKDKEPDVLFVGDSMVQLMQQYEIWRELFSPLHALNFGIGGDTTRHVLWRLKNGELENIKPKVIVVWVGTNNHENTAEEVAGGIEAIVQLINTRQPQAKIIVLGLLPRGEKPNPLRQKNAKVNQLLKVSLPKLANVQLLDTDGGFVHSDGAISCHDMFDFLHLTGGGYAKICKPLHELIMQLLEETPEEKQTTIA
Apaf-1 inh = inhibitors of human Apaf-1 apoptosome; 0.71% of 330,000 active; O14727; reconstituted apoptosome caspase-3 activity, DEVD-Rh110 fluorescence; AID 489030; inhibition, % at 20 µM; active = inhibition of at least 40% at 20 µM;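 also: plate controls were DMSO wells for no effect and DEVD-CHO caspase inhibitor wells for full effect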
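System: Apoptosome proteins | Medium: Hepes pH 7.5 with detergent and BSA | Also added: Cytochrome c trigger plus (Z-DEVD)2-Rh110 caspase-3 substrate | Incubation: 30 min compound preincubation, 50 min activation, room temperature | Detection: Rhodamine 110 fluorescence at Ex 480/Em 540 nm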
PAFAH1B3 FP inh = inhibitors of human PAFAH1B3; recombinant PAFAH1B3, FP-rhodamine probe, fluorescence polarization; AID 492972; 0.28% of 340,000 active; Q15102; inhibition, % at 3.39 µM;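 active = inhibition above the screen-wide average of all tested compounds plus 3 SD, cut at about 25% in these data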;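 also: 0% = enzyme with DMSO only and 100% = wells lacking PAFAH1B3 protein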
PAFAH2 FP inh = PAFAH2 (human) inhibition; inhibition, % at 3.39 µM; recombinant PAFAH2, FP-rhodamine activity probe, fluorescence polarization; Q99487; 0.99% of 340,000 active;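 active = inhibition above the mean over all tested compounds plus 3 SD, cut at about 30% in these data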;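 also: inhibitors block probe labeling of enzyme so polarization drops; 0% = enzyme with DMSO and 100% = wells lacking PAFAH2 protein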
PAFAH2 confirm = confirmation of human PAFAH2 inhibitors. shares compounds with PAFAH2 FP inh. recombinant PAFAH2, FP-rhodamine activity probe, fluorescence polarization. inhibition, % at 3.39 µM. 65% of 2,300 active. AID 493030;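 active = mean inhibition over three repeats above a set limit taken from the earlier primary screen, cut at about 30% in these data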;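 also: inhibitor blocks binding of rhodamine activity probe so polarization falls; 0% = enzyme with DMSO and 100% = wells lacking PAFAH2 protein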
An asterisk follows results filed as active; . = not tested or not shown.

SMILES	pPAFAH FP inh	PAFAH1B2 FP inh	Apaf-1 inh	PAFAH1B3 FP inh	PAFAH2 FP inh	PAFAH2 confirm
CN1C(=O)NC(c2ccccc2[N+](=O)[O-])C2=C1CC(C)(C)CC2=O (stereo not drawn)	-1.3	5.0	5.2	4.8	3.5	.
N#Cc1ccc(CN(c2ccncc2)S(=O)(=O)c2ccccc2)cc1	2.2	0.8	2.6	1.9	-0.3	.
CCOc1ccc(S(=O)(=O)/N=C(/Nc2ccc(S(N)(=O)=O)cc2)c2ccccc2)cc1	4.1	6.7	7.3	9.3	44.5*	23.2
CCc1cccc(CC)c1NC(=O)COC(=O)CC1c2ccccc2CCN1S(=O)(=O)c1ccccc1 (stereo not drawn)	22.6	3.3	13.9	-0.1	35.5*	20.6
CC1=NN(C(N)=S)C(=O)C1N=Nc1ccc(C)c(Br)c1 (stereo not drawn)	3.5	7.6	-2.4	11.2	41.6*	32.7*
COc1ccccc1NC(=O)COc1ccc(C(=O)OCC(=O)NC(C)(C)C)cc1OC	7.1	0.5	1.7	5.3	81.0*	82.6*
CCN1C(=O)/C(=C\c2ccncc2)SC1=S	-9.4	4.0	13.2	0.7	-3.0	.
COc1cc(OC)c(N(C)S(=O)(=O)c2cccc(C(=O)OCC(=O)N(C)C3CCCCC3)c2)cc1Cl	.	0.1	.	-6.9	40.0*	27.4
Cc1cc(C)cc(NC(=O)COC(=O)c2ccc3c(c2)OCCO3)c1	1.3	1.5	-4.1	5.0	71.9*	76.8*
COc1cc(OC)c(C(=O)OCC(=O)NC2CCCC2)cc1OC	8.4	5.0	-15.4	1.9	51.7*	38.6*
CCc1ccc(S(=O)(=O)Nc2ccc(O)c3ccccc23)cc1	18.1	9.4	13.6	9.8	14.0	.
CC(=O)c1c(C)[nH]c(C(=O)OCC(=O)N2CCc3ccccc3C2)c1C	0.0	2.8	2.4	9.0	29.8*	21.7
Cn1nnc2cc(C(=O)N3CCN(c4ccccn4)CC3)ccc21	0.8	0.3	2.1	-2.2	-3.0	.
N#CC1=C(N)NC(SCC(=O)O)=C(C#N)C12CCCC2	3.6	0.7	6.5	5.1	13.1	.
CS/C(N)=N/N=C/c1cc(Br)cc(Br)c1O	18.1	6.2	-13.2	2.0	63.3*	43.4*
CNC(=S)/N=C/NOCc1ccc(Cl)cc1Cl	1.8	5.3	13.0	6.3	-0.6	.
Cc1cccc(/C(N)=N/OC(=O)c2ccc(F)cc2)c1	0.0	1.4	12.3	-2.3	22.2	.
Cc1cc(O)c(/C=N/OCc2ccc(Cl)cc2Cl)c(=O)o1	2.1	16.8	-1.8	-1.4	85.0*	77.0*
CC(=O)c1ccc(NC(=O)Nc2ccc(NS(=O)(=O)c3ccc(C)cc3)cc2)cc1	6.6	-6.6	9.8	2.4	-29.2	.
Cn1nnnc1Sc1ncnc2scc(-c3ccsc3)c12	-0.3	6.5	9.0	7.0	4.3	.
COc1ccc(CN2C(=O)c3ccccc3C2=O)cc1C(=O)OCC(=O)NC1CCCCC1	20.5	-1.1	17.0	4.0	51.5*	45.2*
O=C(OCc1nc(-c2ccccc2Cl)no1)c1ccco1	-1.5	-0.4	-0.7	5.6	42.1*	41.2*
Cc1cc(O)c(/C=N/Nc2cccc(Cl)c2)c(=O)o1	4.0	0.9	1.2	6.0	38.2*	30.4*
O=C(COC(=O)c1ccco1)Nc1ccc2c(c1)OCCO2	-0.3	-0.3	2.9	10.2	50.6*	36.9*
O=C(COC(=O)/C=C/c1ccccc1)Nc1cc(C(F)(F)F)ccc1N1CCOCC1	3.9	-1.4	-3.3	4.0	55.6*	57.4*
SMILES	pPAFAH FP inh	PAFAH1B2 FP inh	Apaf-1 inh	PAFAH1B3 FP inh	PAFAH2 FP inh	PAFAH2 confirm
Cc1ccc2[nH]c3nc(N/N=C/c4cccc(O)c4)nnc3c2c1	-0.1	-6.3	-5.2	7.0	2.4	.
O=c1oc(-c2ccco2)nc2c1cnn2-c1ccccc1	1.8	9.1	-13.8	11.1	85.4*	59.3*
CC1CCN(C(=O)COC(=O)/C=C/c2ccc(Br)o2)CC1	5.9	1.4	-0.5	6.6	30.3*	11.1
CC1CCCC(C)N1/N=C/c1ccc(N(C)C)cc1 (stereo not drawn)	-1.4	2.5	5.7	4.8	38.5*	4.1
O=C(O)CN1C(=O)/C(=C\c2ccccc2OCc2ccc(Cl)cc2)SC1=S	17.9	19.9	4.8	4.9	30.1*	21.9
C=CCn1c(O)c(N=Nc2ccccc2)c2ccccc21	1.5	3.0	13.1	8.2	-2.6	.
O=C(O/N=C1\CCS(=O)(=O)c2sccc21)C1CC1	7.2	-0.8	3.7	2.4	81.3*	84.1*
COc1ccc(-c2csc(/C(C#N)=C\c3ccc(OC)c([N+](=O)[O-])c3)n2)cc1	2.7	-0.1	5.9	1.6	-23.6	.
COc1ccc(-c2c(-c3ccc4c(c3)OCO4)c3ccccc3n2C)cc1	.	5.7	.	14.6	7.5	.
Cc1ccc(S(=O)(=O)N2C[C@@H]3CCCC[C@@H]3[C@@H](C)[C@H]2c2cn(Cc3ccccc3)c3ncccc23)cc1	4.0	-1.2	17.5	-2.8	3.8	.
O=c1[nH]nc(CNc2ccc(C(F)(F)F)cc2)c2ccccc12	3.2	0.6	-0.5	-0.9	50.3*	34.5*
OC(c1cc(-c2ccc(C(F)(F)F)cc2)nc(C(F)(F)F)c1)C1CCCCN1 (stereo not drawn)	11.6	3.6	26.5	15.4	-0.6	.
O=C(CCS(=O)(=O)Cc1ccccc1)N1CCN(c2ccccc2)CC1	10.7	2.3	-11.7	-1.2	7.9	.
CN(C)c1ccc(O)c2c1CC1CC3[C@@H](N(C)C)C(=O)C(C(N)=O)C(=O)[C@]3(O)C(=O)C1C2=O (stereo partly drawn)	20.2	8.4	-3.6	16.4	3.1	.
Cc1ccc(N2CCN(C(=O)c3ccccc3NC(=O)C3CC=CCC3C(=O)O)CC2)cc1 (stereo not drawn)	-0.2	2.1	-1.1	6.6	66.0*	57.3*
CC1=NN2C(=N)/C(=C\c3ccc(SCc4ccccc4)o3)C(=O)N=C2S1	14.3	19.4	15.9	3.6	32.4*	32.9*
O=C(COC(=O)c1ccc2c(c1)OCCO2)NCCc1ccc(F)cc1	10.0	1.3	1.4	-1.8	67.9*	53.9*
CNC(=S)Nc1ccc(C23CC4CC(CC(C4)C2)C3)cc1	2.7	21.1	17.7	1.2	-2.0	.
O=C(COC(=O)/C=C/c1cccc(Cl)c1)NC1CCCC1	8.1	-0.5	3.5	8.5	74.0*	65.6*
COc1ccc(-c2oc3cc(OC(C)=O)cc(OC(C)=O)c3c(=O)c2OC)cc1	.	0.1	.	2.4	4.2	.
Cc1cc(NC(=O)c2cnn3c(C(F)(F)F)cc(-c4ccccc4)nc23)no1	3.4	2.2	2.7	-6.8	29.6*	15.6
Cc1cccn2c(=O)c3cc(C(=O)NCCN4CCOCC4)c(=N)n(Cc4ccc(F)cc4)c3nc12	2.0	4.1	2.4	6.0	6.4	.
